Tests used:
[1] = molecular target: T1, Tyrosyl-DNA phosphodiesterase 1 (Homo sapiens, UniProt Q9NUW8)
[2] = molecular target: T1, Tyrosyl-DNA phosphodiesterase 1; assay: Reversal of Tdp1-mediated drug resistance in human MCF7 cells assessed as camptothecin CC50 at 5 uM measured after 72 hrs by MTT assay (reference value: 1430 +/- 430 nM); type: cell-based
How it was run: (§1)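 MCF-7 cells, about 2000 per well, were pre-incubated for 24 h at 37 °C in IMDM (5% CO₂). They were then given graded camptothecin concentrations together with a fixed 5 μM coumarin. After 72 h, viable cells were measured by MTT. Camptothecin CC50 was estimated with and without the coumarin.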

[3] = Cytotoxicity against human MCF7 cells expressing Tdp1 assessed as reduction in cell viability up to 100 uM measured after 72 hrs by MTT assay; type: toxicity, cell-based; settings: mcf7, 72 h
How it was run: (§2)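 MCF-7 mammary adenocarcinoma cells, about 2000 per well, were pre-incubated for 24 h at 37 °C in IMDM (5% CO₂). They were then exposed to the coumarins over a dose series up to 100 μM. After 72 h, live cells were quantified by colorimetric MTT test. CC50 was read from the dose-response curve.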

[4] = Cytotoxicity against human MCF7 cells expressing Tdp1 assessed as reduction in cell viability measured after 72 hrs by MTT assay; type: toxicity, cell-based; settings: for Activity: mcf7, 72 h
How it was run: as §2

[5] = Cytotoxicity against human RPMI8226 cells expressing low levels of Tdp1 assessed as reduction in cell viability up to 100 uM measured after 72 hrs by MTT assay; type: toxicity, cell-based; settings: rpmi-8226, 72 h
How it was run: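 RPMI 8226 human myeloma cells were seeded at about 2000 per well and treated with the coumarins. They were incubated at 37 °C in RPMI 1640 medium (5% CO₂). Viability was measured by MTT.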

[6] = molecular target: T1, Tyrosyl-DNA phosphodiesterase 1; assay: Reversal of Tdp1-mediated drug resistance in human MCF7 cells assessed as fold reduction in camptothecin CC50 at 5 uM measured after 72 hrs by MTT assay relative to camptothecin alone; type: cell-based
How it was run: as §1

T1 sequence (Q9NUW8 whole entry): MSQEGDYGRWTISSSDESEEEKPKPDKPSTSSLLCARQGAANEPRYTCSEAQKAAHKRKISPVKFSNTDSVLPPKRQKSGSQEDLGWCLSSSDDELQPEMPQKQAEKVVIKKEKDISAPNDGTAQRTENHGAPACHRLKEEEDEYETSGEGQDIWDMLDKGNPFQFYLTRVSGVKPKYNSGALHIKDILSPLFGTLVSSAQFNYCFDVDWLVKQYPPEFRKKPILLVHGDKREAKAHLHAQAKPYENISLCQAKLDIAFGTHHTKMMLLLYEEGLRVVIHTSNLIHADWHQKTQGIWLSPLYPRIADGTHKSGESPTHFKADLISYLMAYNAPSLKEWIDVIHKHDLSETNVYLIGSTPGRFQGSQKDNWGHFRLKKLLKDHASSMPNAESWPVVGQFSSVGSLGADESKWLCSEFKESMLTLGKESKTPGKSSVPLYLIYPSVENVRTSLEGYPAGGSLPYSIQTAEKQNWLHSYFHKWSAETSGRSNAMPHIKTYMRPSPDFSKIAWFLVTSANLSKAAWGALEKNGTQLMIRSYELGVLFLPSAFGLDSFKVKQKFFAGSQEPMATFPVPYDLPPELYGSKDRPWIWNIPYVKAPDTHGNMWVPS

For COc1cccc(COc2ccc3c4c(c(=O)oc3c2)CCCC4)c1, the IC50 [1] was 4.93 µM.

In the case of CC1(C)[C@H]2CC=C(COc3ccc4c5c(c(=O)oc4c3)CCC5)[C@@H]1C2, the CC50 [2] is reported as 0.33 µM, the Activity [3] is reported as “Non-Toxic” and the IC50 [1] is reported as 1.37 µM.

With CC1(C)[C@H]2CC=C(CCOc3ccc4c5c(c(=O)oc4c3)CCCC5)[C@@H]1C2 the CC50 [2] was 2.3 µM, the Activity [4] was “Dose-dependent effect” and the IC50 [1] was 1.45 µM.

In the case of CC1(C)[C@H]2CC=C(CCOc3ccc4c5c(c(=O)oc4c3)CCC5)[C@@H]1C2, the Activity [4] is reported as “Dose-dependent effect” and the IC50 [1] is reported as 1.09 µM.

With Cc1cc(=O)oc2cc(OCC3=CC[C@H]4C[C@@H]3C4(C)C)ccc12 the CC50 [2] was 0.34 µM, the Activity [5] was “Non-Toxic” and the Activity [4] was “Toxic”. The IC50 [1] was 1.56 µM.

With Cc1cc(=O)oc2cc(OCC3=CC[C@@H]4C[C@H]3C4(C)C)ccc12 the CC50 [2] was 0.32 µM, the Activity [5] was “Non-Toxic” and the Activity [4] was “Toxic”. For the same compound, the IC50 [1] was 4.31 µM.

With COc1cc(COc2ccc3c4c(c(=O)oc3c2)CCC4)cc(OC)c1OC the IC50 [1] was > 10 µM.

In the case of CC1(C)[C@H]2CC=C(COc3ccc4c5c(c(=O)oc4c3)CCCC5)[C@@H]1C2, the Activity [3] is reported as “Non-Toxic” and the IC50 [1] is reported as 1.23 µM.

With CC1(C)[C@@H]2CC=C(COc3ccc4c5c(c(=O)oc4c3)CCC5)[C@H]1C2 the fold change (FC) [6] was 8, the CC50 [2] was 0.18 µM and the Activity [5] was “Non-Toxic”. For the same compound, the CC50 at 72 h ([4]; MCF7 cells expressing Tdp1) was > 100 µM and the IC50 [1] was 0.675 µM.

In the case of COc1cccc(COc2ccc3c(C)cc(=O)oc3c2)c1, the IC50 [1] is reported as > 10 µM.

For COc1cc(COc2ccc3c(C)cc(=O)oc3c2)cc(OC)c1OC, the IC50 [1] was > 10 µM.

For COc1cc(COc2ccc3c4c(c(=O)oc3c2)CCCC4)cc(OC)c1OC, the IC50 [1] was > 10 µM.

In the case of CC1(C)[C@@H]2CC=C(COc3ccc4c5c(c(=O)oc4c3)CCCC5)[C@H]1C2, the CC50 [2] is reported as 0.41 µM, the Activity [5] is reported as “Non-Toxic” and the Activity [3] is reported as “Non-Toxic”. For the same compound, the IC50 [1] was 1.2 µM.

— ChEMBL document CHEMBL3860076, “New inhibitors of tyrosyl-DNA phosphodiesterase I (Tdp 1) combining 7-hydroxycoumarin and monoterpenoid moieties” (Bioorg Med Chem, 2016)
